Test results published in ChEMBL document CHEMBL1128681, “Studies on the monoamine oxidase (MAO)-catalyzed oxidation of phenyl-substituted 1-methyl-4-phenoxy-1,2,3,6-tetrahydropyridine derivatives: factors contributing to MAO-A and MAO-B selectivity” (J Med Chem, 1995).

Assays:
[1] = substrate: CN1CC=C(Cc2ccccc2)CC1; assay: (§1) Michaelis-Menten constant for Monoamine oxidase A-catalyzed oxidation (KM).
In short: (§2)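 MAO-A at 0.16 μM final, raised to 0.32 μM for one slowly oxidized substrate. The MAO-A preparation was diluted with 3 volumes of phosphate buffer just before use, and its activity was re-checked bimonthly with kynuramine at 30 °C. Substrates at 100–2000 μM in 100 mM sodium phosphate pH 7.4; initial rates by spectrophotometry. kcat and KM from double-reciprocal plots; kcat/KM as their ratio.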

[2] = substrate: CN1CC=C(Oc2ccc(Cl)cc2)CC1; assay: as §1; in short: as §2
[3] = substrate: CN1CC=C(Oc2ccc([N+](=O)[O-])cc2)CC1; assay: as §1; in short: as §2
[4] = substrate: CN1CC=C(Oc2cccc(-c3ccccc3)c2)CC1; assay: as §1; in short: as §2
[5] = substrate: CN1CC=C(Oc2cccc(Cl)c2)CC1; assay: as §1; in short: as §2
[6] = substrate: CN1CC=C(Oc2cccc([N+](=O)[O-])c2)CC1; assay: as §1; in short: as §2
[7] = substrate: CN1CC=C(Oc2ccccc2-c2ccccc2)CC1; assay: as §1; in short: as §2
[8] = substrate: CN1CC=C(Oc2ccccc2Cl)CC1; assay: as §1; in short: as §2
[9] = substrate: CN1CC=C(Oc2ccccc2[N+](=O)[O-])CC1; assay: as §1; in short: as §2
[10] = substrate: COc1ccc(OC2=CCN(C)CC2)cc1; assay: as §1; in short: as §2
[11] = substrate: COc1cccc(OC2=CCN(C)CC2)c1; assay: as §1; in short: as §2
[12] = substrate: COc1ccccc1OC1=CCN(C)CC1; assay: as §1; in short: as §2
[13] = substrate: Cc1ccc(OC2=CCN(C)CC2)cc1; assay: as §1; in short: as §2
[14] = substrate: Cc1cccc(OC2=CCN(C)CC2)c1; assay: as §1; in short: as §2
[15] = substrate: Cc1ccccc1OC1=CCN(C)CC1; assay: as §1; in short: as §2
[16] = substrate: CN1CC=C(Cc2ccccc2)CC1; assay: (§3) Michaelis-Menten constant for Monoamine oxidase B catalyzed oxidation (KM).; design: species or system Bos taurus
In short: (§4)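 MAO-B at 0.08 μM final; activity was calibrated with MPTP at 30 °C and the preparation was stored at –15 °C. Substrate range 100–2000 μM in 100 mM sodium phosphate pH 7.4, with spectrophotometric initial oxidation rates. KM and kcat derived from double-reciprocal plots, and kcat/KM calculated from them.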

[17] = substrate: CN1CC=C(Oc2ccc(Cl)cc2)CC1; assay: as §3; design: species or system Bos taurus; in short: as §4
[18] = substrate: CN1CC=C(Oc2ccc([N+](=O)[O-])cc2)CC1; assay: as §3; design: species or system Bos taurus; in short: as §4
[19] = substrate: CN1CC=C(Oc2cccc(-c3ccccc3)c2)CC1; assay: as §3; design: species or system Bos taurus; in short: as §4
[20] = substrate: CN1CC=C(Oc2cccc(Cl)c2)CC1; assay: as §3; design: species or system Bos taurus; in short: as §4
[21] = substrate: CN1CC=C(Oc2cccc([N+](=O)[O-])c2)CC1; assay: as §3; design: species or system Bos taurus; in short: as §4
[22] = substrate: CN1CC=C(Oc2ccccc2-c2ccccc2)CC1; assay: as §3; design: species or system Bos taurus; in short: as §4
[23] = substrate: CN1CC=C(Oc2ccccc2Cl)CC1; assay: as §3; design: species or system Bos taurus; in short: as §4
[24] = substrate: CN1CC=C(Oc2ccccc2[N+](=O)[O-])CC1; assay: as §3; design: species or system Bos taurus; in short: as §4
[25] = substrate: COc1ccc(OC2=CCN(C)CC2)cc1; assay: as §3; design: species or system Bos taurus; in short: as §4
[26] = substrate: COc1cccc(OC2=CCN(C)CC2)c1; assay: as §3; design: species or system Bos taurus; in short: as §4
[27] = substrate: COc1ccccc1OC1=CCN(C)CC1; assay: as §3; design: species or system Bos taurus; in short: as §4
[28] = substrate: Cc1ccc(OC2=CCN(C)CC2)cc1; assay: as §3; design: species or system Bos taurus; in short: as §4
[29] = substrate: Cc1cccc(OC2=CCN(C)CC2)c1; assay: as §3; design: species or system Bos taurus; in short: as §4
[30] = substrate: Cc1ccccc1OC1=CCN(C)CC1; assay: as §3; design: species or system Bos taurus; in short: as §4

B1: Amine oxidase [flavin-containing] A (Homo sapiens) (protein)
chain: MENQEKASIAGHMFDVVVIGGGISGLSAAKLLTEYGVSVLVLEARDRVGGRTYTIRNEHVDYVDVGGAYVGPTQNRILRLSKELGIETYKVNVSERLVQYVKGKTYPFRGAFPPVWNPIAYLDYNNLWRTIDNMGKEIPTDAPWEAQHADKWDKMTMKELIDKICWTKTARRFAYLFVNINVTSEPHEVSALWFLWYVKQCGGTTRIFSVTNGGQERKFVGGSGQVSERIMDLLGDQVKLNHPVTHVDQSSDNIIIETLNHEHYECKYVINAIPPTLTAKIHFRPELPAERNQLIQRLPMGAVIKCMMYYKEAFWKKKDYCGCMIIEDEDAPISITLDDTKPDGSLPAIMGFILARKADRLAKLHKEIRKKKICELYAKVLGSQEALHPVHYEEKNWCEEQYSGGCYTAYFPPGIMTQYGRVIRQPVGRIFFAGTETATKWSGYMEGAVEAGERAAREVLNGLGKVTEKDIWVQEPESKDVPAVEITHTFWERNLPSVSGLLKIIGFSTSVTALGFVLYKYKLLPRS
[1]
  Km: 103 µM
  kcat: 0.467 s⁻¹
  kcat/Km: 4600 M⁻¹ s⁻¹
[2]
  Km: 63 µM
  kcat: 3.15 s⁻¹
  kcat/Km: 50100 M⁻¹ s⁻¹
[3]
  Km: 169 µM
  kcat: 1.37 s⁻¹
  kcat/Km: 8050 M⁻¹ s⁻¹
[4]
  Km: 232 µM
  kcat: 21.5 s⁻¹
  kcat/Km: 92800 M⁻¹ s⁻¹
[5]
  Km: 82 µM
  kcat: 5.97 s⁻¹
  kcat/Km: 72800 M⁻¹ s⁻¹
[6]
  Km: 174 µM
  kcat: 4.95 s⁻¹
  kcat/Km: 28500 M⁻¹ s⁻¹
[7]
  Km: 426 µM
  kcat: 4.08 s⁻¹
  kcat/Km: 9580 M⁻¹ s⁻¹
[8]
  Km: 83 µM
  kcat: 3.4 s⁻¹
  kcat/Km: 41000 M⁻¹ s⁻¹
[9]
  Km: 306 µM
  kcat: 6.83 s⁻¹
  kcat/Km: 22300 M⁻¹ s⁻¹
[10]
  Km: 47 µM
  kcat: 1.22 s⁻¹
  kcat/Km: 25800 M⁻¹ s⁻¹
[11]
  Km: 176 µM
  kcat: 8.2 s⁻¹
  kcat/Km: 46600 M⁻¹ s⁻¹
[12]
  Km: 75 µM
  kcat: 0.95 s⁻¹
  kcat/Km: 12700 M⁻¹ s⁻¹
[13]
  Km: 129 µM
  kcat: 1.3 s⁻¹
  kcat/Km: 10000 M⁻¹ s⁻¹
[14]
  Km: 212 µM
  kcat: 7.18 s⁻¹
  kcat/Km: 33900 M⁻¹ s⁻¹
[15]
  Km: 108 µM
  kcat: 4.5 s⁻¹
  kcat/Km: 41700 M⁻¹ s⁻¹

B2: Amine oxidase [flavin-containing] B (Bos taurus) (protein)
chain: MSSKCDVVVVGGGISGMAAAKLLHDSGLNVIVLEARDRVGGRTYTLRNQKVKYVDLGGSYVGPTQNHILRLSKELGLETYKVNEVERLIHHTKGKSYPFRGSFPSVWNPITYLDHNNLWRTMDDMGREIPSDAPWKAPLAEQWDLMTMKELLDKICWTESSKQLAILFVNLCVTAEIHEVSALWFLWYVKQCGGTTRIFSTSNGGQERKFVGGSGQVSERIMDLLGDRVKLERPVIHIDQTGENVLVETLNHELYEAKYVISAVPPVLGMKIHFNPPLPMMRNQLITRVPLGSVIKSIVYYKEPFWRNMDYCGSMIIEGEEAPVAYALDDTKPDGSYPAIIGFILAHKARKLARLTKEERLKKLCDLYAKVLGSQEALHPVHYEEKNWCEEQYSGGCYTSYFPPGIMTQYGRVLRQPVGRIYFAGTETATHWSGYMEGAVEAGERAAREILHAMGKIPEDEIWLPEPESVDVPAKPITTTFLQRHLPSVPGLLKLIGLTTIFSATALGFLAHKRGLLVRI
[16]
  Km: 180 µM
  kcat: 10.7 s⁻¹
  kcat/Km: 59700 M⁻¹ s⁻¹
[17]
  Km: 254 µM
  kcat: 5.93 s⁻¹
  kcat/Km: 23400 M⁻¹ s⁻¹
[18]
  Km: 443 µM
  kcat: 1.4 s⁻¹
  kcat/Km: 3180 M⁻¹ s⁻¹
[19]
  Km: 346 µM
  kcat: 3.67 s⁻¹
  kcat/Km: 10600 M⁻¹ s⁻¹
[20]
  Km: 308 µM
  kcat: 3.73 s⁻¹
  kcat/Km: 12200 M⁻¹ s⁻¹
[21]
  Km: 105 µM
  kcat: 2.47 s⁻¹
  kcat/Km: 23500 M⁻¹ s⁻¹
[22]
  Km: 691 µM
  kcat: 1.52 s⁻¹
  kcat/Km: 2200 M⁻¹ s⁻¹
[23]
  Km: 220 µM
  kcat: 3.02 s⁻¹
  kcat/Km: 13700 M⁻¹ s⁻¹
[24]
  Km: 86 µM
  kcat: 1.13 s⁻¹
  kcat/Km: 13100 M⁻¹ s⁻¹
[25]
  Km: 474 µM
  kcat: 5.9 s⁻¹
  kcat/Km: 12400 M⁻¹ s⁻¹
[26]
  Km: 337 µM
  kcat: 4.05 s⁻¹
  kcat/Km: 12000 M⁻¹ s⁻¹
[27]
  Km: 313 µM
  kcat: 5.7 s⁻¹
  kcat/Km: 12400 M⁻¹ s⁻¹
[28]
  Km: 106 µM
  kcat: 3.57 s⁻¹
  kcat/Km: 33600 M⁻¹ s⁻¹
[29]
  Km: 116 µM
  kcat: 3.37 s⁻¹
  kcat/Km: 29100 M⁻¹ s⁻¹
[30]
  Km: 98 µM
  kcat: 2.92 s⁻¹
  kcat/Km: 29700 M⁻¹ s⁻¹
